Measurements as given in ChEMBL document CHEMBL1147862, “Studies on synthesis and pharmacological activities of 3,6-disubstituted-1,2,4-triazolo[3,4-b]-1,3,4-thiadiazoles and their dihydro analogues” (2007).

Experiments:
Type in all cases: functional
Escherichia coli [1] = assay: Antibacterial activity against Escherichia coli at 10 ug/ml by agar plate diffusion technique; settings: read-out: IZ
Aspergillus niger [2] = assay: Antifungal activity against Aspergillus niger at 30 ug/ml by paper disc method; settings: read-out: IZ
Candida albicans [3] = assay: Antifungal activity against Candida albicans at 30 ug/ml by paper disc method; settings: read-out: IZ
Mus musculus [4] = assay: Analgesic activity in Swiss mouse assessed as increase in reaction time at 20 mg/kg, po after 90 mins by Eddy's hot plate technique
Summary of the method: (§1)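 Swiss mice of either sex, 25–35 g, placed one at a time on a hot plate held at 55 °C. End point is paw licking or jumping, whichever comes first, with a 15 s cut-off to avoid paw injury. Reaction time is recorded and reported as percent increase in reaction time.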

Pseudomonas aeruginosa [5] = assay: Antibacterial activity against Pseudomonas aeruginosa at 30 ug/ml by agar plate diffusion technique; settings: read-out: IZ
Pseudomonas aeruginosa [6] = assay: Antibacterial activity against Pseudomonas aeruginosa at 10 ug/ml by agar plate diffusion technique; settings: read-out: IZ
Candida albicans [7] = assay: Antifungal activity against Candida albicans at 10 ug/ml by paper disc method; settings: read-out: IZ
Escherichia coli [8] = assay: Antibacterial activity against Escherichia coli at 20 ug/ml by agar plate diffusion technique; settings: read-out: IZ
Bacillus subtilis [9] = assay: Antibacterial activity against Bacillus subtilis at 30 ug/ml by agar plate diffusion technique; settings: read-out: IZ
Bacillus subtilis [10] = assay: Antibacterial activity against Bacillus subtilis at 10 ug/ml by agar plate diffusion technique; settings: read-out: IZ
Candida albicans [11] = assay: Antifungal activity against Candida albicans at 20 ug/ml by paper disc method; settings: read-out: IZ
Rattus norvegicus [12] = assay: Antiinflammatory activity in Wistar Albino rat assessed as inhibition of carrageenan-induced paw oedema at 20 mg/kg after 2 hrs relative to control
Summary of the method: (§2)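 Wistar albino rats, 150–200 g, six per group, dosed orally with a 20 mg/kg suspension; control gets 0.1 ml 1% gum acacia. After 30 min, 0.1 ml 1% carrageenan in saline is injected subplantar into the right hind paw. Paw volume is read by plethysmograph at 0–4 h. Inhibition = 100(1 − Vtest/Vcontrol) on mean volume increase.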

Mus musculus [13] = assay: Analgesic activity in Swiss mouse assessed as increase in reaction time at 20 mg/kg, po after 30 mins by Eddy's hot plate technique; summary of the method: as §1
Escherichia coli [14] = assay: Antibacterial activity against Escherichia coli at 30 ug/ml by agar plate diffusion technique; settings: read-out: IZ
Bacillus subtilis [15] = assay: Antibacterial activity against Bacillus subtilis at 20 ug/ml by agar plate diffusion technique; settings: read-out: IZ
Pseudomonas aeruginosa [16] = assay: Antibacterial activity against Pseudomonas aeruginosa at 20 ug/ml by agar plate diffusion technique; settings: read-out: IZ
Rattus norvegicus [17] = assay: Antiinflammatory activity in Wistar Albino rat assessed as inhibition of carrageenan-induced paw oedema at 20 mg/kg after 1 hr relative to control; summary of the method: as §2
Aspergillus niger [18] = assay: Antifungal activity against Aspergillus niger at 20 ug/ml by paper disc method; settings: read-out: IZ
Rattus norvegicus [19] = assay: Antiinflammatory activity in Wistar Albino rat assessed as inhibition of carrageenan-induced paw oedema at 20 mg/kg after 4 hrs relative to control; summary of the method: as §2
Aspergillus niger [20] = assay: Antifungal activity against Aspergillus niger at 10 ug/ml by paper disc method; settings: read-out: IZ
Staphylococcus aureus [21] = assay: Antibacterial activity against Staphylococcus aureus at 20 ug/ml by agar plate diffusion technique; settings: read-out: IZ
Mus musculus [22] = assay: Analgesic activity in Swiss mouse assessed as increase in reaction time at 20 mg/kg, po after 60 mins by Eddy's hot plate technique; summary of the method: as §1
Rattus norvegicus [23] = assay: Antiinflammatory activity in Wistar Albino rat assessed as inhibition of carrageenan-induced paw oedema at 20 mg/kg after 3 hrs relative to control; summary of the method: as §2
Staphylococcus aureus [24] = assay: Antibacterial activity against Staphylococcus aureus at 10 ug/ml by agar plate diffusion technique; settings: read-out: IZ
Staphylococcus aureus [25] = assay: Antibacterial activity against Staphylococcus aureus at 30 ug/ml by agar plate diffusion technique; settings: read-out: IZ

| SMILES | zone of inhibition at 10 µg/mL (Escherichia coli [1]) [mm] | zone of inhibition at 30 µg/mL (Aspergillus niger [2]) [mm] | zone of inhibition at 30 µg/mL (Candida albicans [3]) [mm] | Activity (Mus musculus [4]) [%] | zone of inhibition at 30 µg/mL (Pseudomonas aeruginosa [5]) [mm] | zone of inhibition at 10 µg/mL (Pseudomonas aeruginosa [6]) [mm] | zone of inhibition at 10 µg/mL (Candida albicans [7]) [mm] | zone of inhibition at 20 µg/mL (Escherichia coli [8]) [mm] | zone of inhibition at 30 µg/mL (Bacillus subtilis [9]) [mm] | zone of inhibition at 10 µg/mL (Bacillus subtilis [10]) [mm] | zone of inhibition at 20 µg/mL (Candida albicans [11]) [mm] | inhibition in vivo at 20 mg/kg (Rattus norvegicus [12]) [%] | Activity (Mus musculus [13]) [%] | zone of inhibition at 30 µg/mL (Escherichia coli [14]) [mm] | zone of inhibition at 20 µg/mL (Bacillus subtilis [15]) [mm] | zone of inhibition at 20 µg/mL (Pseudomonas aeruginosa [16]) [mm] | inhibition in vivo at 20 mg/kg (Rattus norvegicus [17]) [%] | zone of inhibition at 20 µg/mL (Aspergillus niger [18]) [mm] | inhibition in vivo at 20 mg/kg (Rattus norvegicus [19]) [%] | zone of inhibition at 10 µg/mL (Aspergillus niger [20]) [mm] | further results |
| --- | --- | --- | --- | --- | --- | --- | --- | --- | --- | --- | --- | --- | --- | --- | --- | --- | --- | --- | --- | --- | --- |
| COc1ccc(Cl)c(-c2nnc3sc(-c4cc(C)nc5ccccc45)nn23)c1 | 5.16 | 18.5 | 18.8 | 21.06 | 16.1 | 5.31 | 6.18 | 9.12 | 16.4 | 7.06 | 13.8 | 20.2 | 7.6 | 16.7 | 11.1 | 10.3 | 8.68 | 12.6 | 27.4 | 5.62 | zone of inhibition at 20 µg/mL (Staphylococcus aureus [21]): 12.1 mm; Activity (Mus musculus [22]): 12.65%; inhibition in vivo at 20 mg/kg (Rattus norvegicus [23]): 24.1%; zone of inhibition at 10 µg/mL (Staphylococcus aureus [24]): 6.89 mm; zone of inhibition at 30 µg/mL (Staphylococcus aureus [25]): 16.1 mm |
| Cc1occc1-c1nnc2sc(-c3ccnc(F)c3)nn12 | 8.54 | 22.7 | 23.8 | 16.43 | 21.3 | 8.39 | 8.82 | 14.3 | 19.9 | 8.12 | 16.6 | 18.2 | 4.13 | 20.8 | 14.8 | 15.2 | 16.7 | 13 | 24.4 | 7.36 | zone of inhibition at 20 µg/mL (Staphylococcus aureus [21]): 14.2 mm; Activity (Mus musculus [22]): 6.2%; inhibition in vivo at 20 mg/kg (Rattus norvegicus [23]): 20.4%; zone of inhibition at 10 µg/mL (Staphylococcus aureus [24]): 7.9 mm; zone of inhibition at 30 µg/mL (Staphylococcus aureus [25]): 20.2 mm |
